Results published in ChEMBL document CHEMBL1137767, “2-(3-Aryl-2-propenoyl)-3-methylquinoxaline-1,4-dioxides: a novel cluster of tumor-specific cytotoxins which reverse multidrug resistance” (Bioorg Med Chem, 2009).
Active and inactive are the calls of the source. No cut-off for these calls is given here.

What was measured:
HCC 2998 = assay: Growth inhibition of human HCC2998 cells at 10 uM; assay type: functional, cell-based
Method in brief: (§1)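 Human tumor cell line panel (59 lines across leukemia, melanoma, non-small cell lung, colon, CNS, ovarian, renal, prostate, breast) treated at a single 10 uM concentration; growth inhibition recorded per line.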

DU-145 = assay: Growth inhibition of human DU145 cells at 10 uM; assay type: functional, cell-based; method in brief: as §1
NCI-H23 = assay: Growth inhibition of human NCI-H23 cells at 10 uM; assay type: functional, cell-based; method in brief: as §1
[1] = Cytotoxicity against human HGF cells after 48 hrs; assay type: cell-based
CAKI-1 = assay: Growth inhibition of human Caki1 cells at 10 uM; assay type: functional, cell-based; method in brief: as §1
SW-620 = assay: Growth inhibition of human SW620 cells at 10 uM; assay type: functional, cell-based; method in brief: as §1
T47D = assay: Growth inhibition of human T47D cells at 10 uM; assay type: functional, cell-based; method in brief: as §1
[2] = biological target: T1, ATP-dependent translocase ABCB1 (Homo sapiens, UniProt P08183); assay: Reversal of P-glycoprotein-mediated multidrug resistance in human MDR1 gene transfected mouse L5178Y cells assessed as fluorescence activity ratio at 20 uM by rhodamine 123 accumulation assay; assay type: cell-based
Method in brief: (§2)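 Murine L-5178Y lymphoma cells transfected with human MDR1 gene (P-gp-overexpressing), alongside parental cells, treated or untreated with compound; rhodamine 123 accumulation measured by fluorescence; FAR = ratio of fluorescence intensity in treated versus untreated cells, values above 1 taken as MDR reversal.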

NCI-H460 = assay: Growth inhibition of human NCI-H460 cells at 10 uM; assay type: functional, cell-based; method in brief: as §1
RPMI8266 = assay: Growth inhibition of human […] cells at 10 uM; assay type: functional, cell-based; method in brief: as §1
Hs-578T = assay: Growth inhibition of human Hs 578T cells at 10 uM; assay type: functional, cell-based; method in brief: as §1
HCT-15 = assay: Growth inhibition of human HCT15 cells at 10 uM; assay type: functional, cell-based; method in brief: as §1
NCI-H522 = assay: Growth inhibition of human NCI-H522 cells at 10 uM; assay type: functional, cell-based; method in brief: as §1
CCRF-CEM [3] = assay: Growth inhibition of human CEM cells after 3 days; assay type: functional, cell-based; conditions: 72 h
Method in brief: (§3)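 Human CEM and Molt 4/C8 T-lymphocytes were grown for three days with or without serial dilutions of the compound. IC50 is the concentration that inhibits cell growth by 50%.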

HSC-2 = assay: Cytotoxicity against human HSC2 cells after 48 hrs; assay type: functional; conditions: HSC-2, 48 h
MCF7 = assay: Growth inhibition of human MCF7 cells at 10 uM; assay type: functional, cell-based; method in brief: as §1
A549 = assay: Growth inhibition of human A549 cells at 10 uM; assay type: functional, cell-based; method in brief: as §1
K562 = assay: Growth inhibition of human K562 cells at 10 uM; assay type: functional, cell-based; method in brief: as §1
SF-295 = assay: Growth inhibition of human SF295 cells at 10 uM; assay type: functional, cell-based; method in brief: as §1
MDA-MB-435 = assay: Growth inhibition of human MDA-MB-435 cells at 10 uM; assay type: functional, cell-based; method in brief: as §1
HOP-92 = assay: Growth inhibition of human HOP92 cells at 10 uM; assay type: functional, cell-based; method in brief: as §1
EKVX = assay: Growth inhibition of human EKVX cells at 10 uM; assay type: functional, cell-based; method in brief: as §1
M14 = assay: Growth inhibition of human M14 cells at 10 uM; assay type: functional, cell-based; method in brief: as §1
HSC-4 = assay: Cytotoxicity against human HSC4 cells after 48 hrs; assay type: functional; conditions: HSC-4, 48 h
UO-31 = assay: Growth inhibition of human UO31 cells at 10 uM; assay type: functional, cell-based; method in brief: as §1
[4] = Growth inhibition of human Molt4/C8 cells after 3 days; assay type: functional, cell-based; conditions: MOLT-4, 72 h; method in brief: as §3
CCRF-CEM [5] = assay: Growth inhibition of human CCRF-CEM cells at 10 uM; assay type: functional, cell-based; method in brief: as §1
OVCAR-8 = assay: Growth inhibition of human OVCAR8 cells at 10 uM; assay type: functional, cell-based; method in brief: as §1
SNB-75 = assay: Growth inhibition of human SNB75 cells at 10 uM; assay type: functional, cell-based; method in brief: as §1
[6] = Cytotoxicity against human HPLF cells after 48 hrs; assay type: cell-based
UACC-62 = assay: Growth inhibition of human UACC62 cells at 10 uM; assay type: functional, cell-based; method in brief: as §1
OVCAR-3 = assay: Growth inhibition of human OVCAR-3 cells at 10 uM; assay type: functional, cell-based; method in brief: as §1
HL-60 [7] = assay: Cytotoxicity against human HL60 cells after 48 hrs; assay type: functional; conditions: HL-60, 48 h
HCT-116 = assay: Growth inhibition of human HCT116 cells at 10 uM; assay type: functional, cell-based; method in brief: as §1
LOX IMVI = assay: Growth inhibition of human LOXIMVI cells at 10 uM; assay type: functional, cell-based; method in brief: as §1
HL-60 [8] = assay: Growth inhibition of human HL60 cells at 10 uM; assay type: functional, cell-based; method in brief: as §1
RXF 393 = assay: Growth inhibition of human RXF393 cells at 10 uM; assay type: functional, cell-based; method in brief: as §1
[9] = Cytotoxicity against human HPC cells after 48 hrs; assay type: cell-based
A498 = assay: Growth inhibition of human A498 cells at 10 uM; assay type: functional, cell-based; method in brief: as §1
OVCAR-4 = assay: Growth inhibition of human OVCAR4 cells at 10 uM; assay type: functional, cell-based; method in brief: as §1
MDA-MB-468 = assay: Growth inhibition of human MDA-MB-468 cells at 10 uM; assay type: functional, cell-based; method in brief: as §1
PC-3 = assay: Growth inhibition of human PC3 cells at 10 uM; assay type: functional, cell-based; method in brief: as §1
NCI/ADR-RES = assay: Growth inhibition of human NCI/ADR-RES cells at 10 uM; assay type: functional, cell-based; method in brief: as §1
HSC-3 = assay: Cytotoxicity against human HSC3 cells after 48 hrs; assay type: functional; conditions: HSC-3, 48 h
U-251 = assay: Growth inhibition of human U251 cells at 10 uM; assay type: functional, cell-based; method in brief: as §1
[10] = biological target: T1, ATP-dependent translocase ABCB1; assay: Reversal of P-glycoprotein-mediated multidrug resistance in human MDR1 gene transfected mouse L5178Y cells assessed as fluorescence activity ratio at 200 uM by rhodamine 123 accumulation assay; assay type: cell-based; method in brief: as §2
IGROV-1 = assay: Growth inhibition of human IGROV1 cells at 10 uM; assay type: functional, cell-based; method in brief: as §1

T1 sequence (P08183 whole entry): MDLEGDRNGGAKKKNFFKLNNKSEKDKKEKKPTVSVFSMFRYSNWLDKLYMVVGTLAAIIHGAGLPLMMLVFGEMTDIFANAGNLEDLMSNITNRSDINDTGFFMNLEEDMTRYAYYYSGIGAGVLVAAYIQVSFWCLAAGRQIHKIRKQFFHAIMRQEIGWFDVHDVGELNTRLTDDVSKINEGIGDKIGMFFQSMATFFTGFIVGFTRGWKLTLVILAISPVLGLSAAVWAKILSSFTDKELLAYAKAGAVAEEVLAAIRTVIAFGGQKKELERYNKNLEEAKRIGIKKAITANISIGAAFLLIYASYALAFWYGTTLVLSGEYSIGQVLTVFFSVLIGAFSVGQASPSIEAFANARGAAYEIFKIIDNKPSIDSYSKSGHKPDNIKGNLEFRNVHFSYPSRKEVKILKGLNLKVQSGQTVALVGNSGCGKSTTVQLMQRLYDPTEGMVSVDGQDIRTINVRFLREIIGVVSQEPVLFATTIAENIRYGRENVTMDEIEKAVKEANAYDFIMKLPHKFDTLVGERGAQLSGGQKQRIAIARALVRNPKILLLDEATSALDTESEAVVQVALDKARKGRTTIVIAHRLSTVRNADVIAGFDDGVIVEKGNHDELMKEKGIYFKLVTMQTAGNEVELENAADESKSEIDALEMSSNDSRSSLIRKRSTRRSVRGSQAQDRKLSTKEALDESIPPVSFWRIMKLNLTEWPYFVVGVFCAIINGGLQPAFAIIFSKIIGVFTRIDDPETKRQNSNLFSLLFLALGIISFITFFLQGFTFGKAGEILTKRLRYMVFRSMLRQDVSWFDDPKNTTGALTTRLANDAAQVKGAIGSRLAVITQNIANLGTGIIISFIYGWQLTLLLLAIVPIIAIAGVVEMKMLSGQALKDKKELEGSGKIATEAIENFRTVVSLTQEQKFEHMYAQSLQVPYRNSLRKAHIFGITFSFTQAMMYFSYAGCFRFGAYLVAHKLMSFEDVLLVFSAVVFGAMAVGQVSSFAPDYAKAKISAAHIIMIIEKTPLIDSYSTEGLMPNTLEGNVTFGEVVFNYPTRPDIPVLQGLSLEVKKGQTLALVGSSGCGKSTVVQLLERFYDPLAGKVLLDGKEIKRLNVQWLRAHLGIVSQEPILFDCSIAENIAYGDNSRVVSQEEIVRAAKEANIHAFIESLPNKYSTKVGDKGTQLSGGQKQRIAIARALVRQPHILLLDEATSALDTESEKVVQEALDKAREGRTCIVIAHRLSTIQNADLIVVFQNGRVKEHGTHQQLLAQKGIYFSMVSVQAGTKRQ

COc1ccc(/C=C/C(=O)c2c(C)[n+]([O-])c3ccccc3[n+]2[O-])cc1OC
growth inhibition (GI) (HCC 2998): Active | growth inhibition (GI) (DU-145): Active | growth inhibition (GI) (NCI-H23): Active | CC50 at 48 h [1]: 117 µM | growth inhibition (GI) (CAKI-1): Active | growth inhibition (GI) (SW-620): Active | growth inhibition (GI) (T47D): Active | Ratio [2]: 5.01 | growth inhibition (GI) (NCI-H460): Active | growth inhibition (GI) (RPMI8266): Active | growth inhibition (GI) (Hs-578T): Active | growth inhibition (GI) (HCT-15): Active | growth inhibition (GI) (NCI-H522): Active | IC50 (CCRF-CEM [3]): 19.2 µM | CC50 (HSC-2): 25 µM | growth inhibition (GI) (MCF7): Active | growth inhibition (GI) (A549): Active | growth inhibition (GI) (K562): Active | growth inhibition (GI) (SF-295): Active | growth inhibition (GI) (MDA-MB-435): Active | growth inhibition (GI) (HOP-92): Active | growth inhibition (GI) (EKVX): Active | growth inhibition (GI) (M14): Active | CC50 (HSC-4): 38 µM | growth inhibition (GI) (UO-31): Active | IC50 [4]: 18.5 µM | growth inhibition (GI) (CCRF-CEM [5]): Active | growth inhibition (GI) (OVCAR-8): Active | growth inhibition (GI) (SNB-75): Active | CC50 at 48 h [6]: 156 µM | growth inhibition (GI) (UACC-62): Active | growth inhibition (GI) (OVCAR-3): Active | CC50 (HL-60 [7]): 14 µM | growth inhibition (GI) (HCT-116): Active | growth inhibition (GI) (LOX IMVI): Active | growth inhibition (GI) (HL-60 [8]): Active | growth inhibition (GI) (RXF 393): Active | CC50 at 48 h [9]: 142 µM | growth inhibition (GI) (A498): Active | growth inhibition (GI) (OVCAR-4): Active | growth inhibition (GI) (MDA-MB-468): Active | growth inhibition (GI) (PC-3): Active | growth inhibition (GI) (NCI/ADR-RES): Active | CC50 (HSC-3): 31 µM | growth inhibition (GI) (U-251): Active | Ratio [10]: 23 | growth inhibition (GI) (IGROV-1): Active
